An excerpt weighted towards active compounds, which were near 2.6% of everything screened.
ABHD4 inh: inhibits mouse alpha/beta hydrolase domain 4; Q8VD66; AID 720543; 0.54% of 370,000 active; inhibition, % at 8.92 µM; purified mABHD4, FP-Rh probe fluorescence polarization;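 active = inhibition exceeding the mean over every tested compound plus 3 SD, cut at about 30% in these data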;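 note: 0% = plate median of compound wells and 100% = S159A mutant with DMSO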
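Assay system: wild-type mouse ABHD4 protein; compound: single nominal dose of 8.92 µM, 0.89% DMSO final; schedule: 45 min + 60 min at 25 °C; measured by: FP readout, ex 525 nm / em 598 nm; evaluation: % inhibition of FP-Rh probe binding versus controls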
PRMT1 FP inh: inhibitors of human PRMT1 | 1.3% of 370,000 active | AID 652257 | inhibition, % at 2.79 µM | recombinant PRMT1, activity-based probe fluorescence polarization;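 active = inhibition above about 21% made by adding two undisclosed values, limit read from the data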
Target sequence (Q99873 whole entry, looked up): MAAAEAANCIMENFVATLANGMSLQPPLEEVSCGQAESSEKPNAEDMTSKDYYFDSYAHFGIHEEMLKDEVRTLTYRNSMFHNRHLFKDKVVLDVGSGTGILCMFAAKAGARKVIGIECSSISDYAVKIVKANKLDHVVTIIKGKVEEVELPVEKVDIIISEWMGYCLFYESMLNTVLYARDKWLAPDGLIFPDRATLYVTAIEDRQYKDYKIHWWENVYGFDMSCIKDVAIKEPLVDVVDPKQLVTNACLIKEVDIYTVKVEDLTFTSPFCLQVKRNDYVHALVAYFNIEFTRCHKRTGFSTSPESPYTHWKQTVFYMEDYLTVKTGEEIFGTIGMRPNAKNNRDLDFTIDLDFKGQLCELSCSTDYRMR
TCR-CD3 inh: human TCR-CD3 binding inhibition | inhibition, % at 9.4 µM | TAMRA-labeled TCR probe fluorescence, biochemical | 0.37% of 360,000 active | AID 651800;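 note: recombinant mutant TCR 2C K166C tagged with TAMRA read by polarization; 0% = receptor in buffer alone and 100% = receptor with positive control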
SIAE primary: human SIAE inhibition, primary screen. AID 1053197. 0.69% of 370,000 active. SIAE FP-Rh probe binding, fluorescence polarization. Q9HAT2. inhibition, % at 9.66 µM;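 active = inhibition above a cutoff: mean of compounds within the control limits plus 3 SD of those, cut at about 17% in these data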;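 note: 0% = plate median of compound wells and 100% = probe without SIAE protein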
HTRA1 inhibitor: inhibitors of human serine peptidase HTRA1 | 0.5% of 340,000 active | recombinant HTRA1, FP-rhodamine activity-based probe, fluorescence polarization | Q92743 | inhibition, % at 5.96 µM; in the data active = inhibition above about 36%;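 note: 0% = enzyme with DMSO and 100% = wells lacking enzyme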
BSA TAMRA ctr: interferes with TAMRA-BSA probe, flagging TCR-CD3 hits | shares compounds with TCR-CD3 inh | TAMRA-labeled BSA probe fluorescence counterscreen | inhibition, % at 9.4 µM | 10% of 1,200 active | AID 652035; in the data active = inhibition above about 23%;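 note: 0% = buffer low control and 100% = reference high control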
TCR-CD3 conf: TCR-CD3 interaction inhibition, confirmation | shares compounds with TCR-CD3 inh | TAMRA-labeled TCR probe fluorescence binding assay | inhibition, % at 9.4 µM | 48% of 1,200 active | AID 652036
The depositor's hits bear a star; / = no result shown. Cut-off read from the data, not from the text of the source, unless noted: active = inhibition above about 19%; inactive = the rest.

SMILES	ABHD4 inh	PRMT1 FP inh	TCR-CD3 inh	SIAE primary	HTRA1 inhibitor	BSA TAMRA ctr	TCR-CD3 conf
Cc1ccc(-n2c(-c3ccccc3)c[nH]c2=S)cc1	4.7	17.4	5.9	10.6	4.7	/	/
COC(=O)c1sccc1NC(=O)Nc1ccc(Cl)c(Cl)c1	-23.1	2.0	34.3*	-22.9	-14.0	3.2	7.1
COc1ccc(CN2C[C@@H](CO)O[C@@H](n3cnc4c(NCc5cc(OC)c(OC)c(OC)c5)ncnc43)C2)cc1	0.3	8.7	0.1	2.2	/	/	/
O=C(NNC(=O)c1cc(Cl)ccc1O)c1ccc(NS(=O)(=O)c2cccs2)cc1	0.9	12.0	24.4*	12.0	26.9	-16.9	16.6
O=C(NCCN1C(=O)C2C3C=CC(C3)C2C1=O)c1cc(Cl)cc(Cl)c1 (stereo not given)	4.3	0.5	/	1.6	/	/	/
C/C(=N\NC(=O)c1c[nH]c2ccccc12)c1ccccn1	-10.0	0.8	5.6	-2.7	-10.3	/	/
CCOC(=O)[C@]12CCCCC/C=C\1N(CCc1ccc(Cl)cc1)C(=O)[C@H]2CC(=O)NCCCN1CCCC1=O	1.5	-0.1	/	-0.9	/	/	/
Cc1cc(C)c(-c2cc(NC(=O)COC(=O)c3ccc(NC(=O)CC#N)cc3)n(-c3ccccc3)n2)cc1C	-82.5	1.3	61.1*	-145.2	-52.0	16.1	43.0*
Cc1cc[n+](CC(=O)c2ccc(NC(=O)c3ccccc3)cc2)c2ccccc12	-2.0	-3.1	-0.1	1.0	34.4	/	/
CCOc1ccc(NS(=O)(=O)c2ccc(C(=O)NNC(=O)c3ccccc3O)cc2)cc1	-0.9	-1.0	23.4*	9.0	22.0	-9.2	23.3*
Cc1ccc(C)c(NC(=O)NNC(=O)c2cc3ccccc3cc2O)c1	-6.0	-0.5	22.3*	6.0	31.5	-8.3	17.6
Oc1ccc(C=NNC(=S)Nc2ccc(F)cc2)c(O)c1	19.2	-1.4	19.7*	12.7	33.9	-15.3	9.1
O=c1[nH]c(C(Cl)Cl)nc2sc3c(c12)CCN(Cc1ccccc1)C3	-5.0	3.0	25.1*	-4.3	6.4	-4.3	14.7
O=C(c1ccc(-c2ccccc2)cc1)N1CCCC1	0.0	3.2	7.0	-1.6	-3.0	/	/
Cc1ccc(O)c(CNc2cccc3cccnc23)c1	7.1	-0.6	-5.8	4.5	22.1	/	/
O=C(CSc1nc2ccccc2n1Cc1ccccc1Cl)NN=C/C(Br)=C/c1ccccc1	-5.7	2.1	/	-8.6	/	/	/
CC(C)CN1C[C@@H]2CSCCS(=O)(=O)N2C1=O	3.9	0.9	/	5.2	/	/	/
O=C(NC(=S)NNC(=O)c1cccs1)c1ccccc1	2.2	4.2	22.0*	4.8	-1.3	1.1	25.4*
Oc1ccc(/C=C/c2nc(-c3ccccc3O)n(-c3ccccc3)n2)cc1	-25.6	-0.8	46.4*	2.0	-10.2	3.3	3.0
Cc1nn(C)c(C(=O)N/N=C/c2ccncc2)c1Cl	0.1	0.4	-2.1	7.3	2.4	/	/
CCN(CC)S(=O)(=O)c1cccc(NC(=O)Nc2cccc(C(F)(F)F)c2)c1	-132.2	-1.5	23.5*	-215.3	-124.6	15.3	26.2*
COc1ccc(-c2cn3cc(C(=O)NN)ccc3n2)cc1	-0.5	-3.9	21.2*	-3.8	4.6	-0.1	-2.0
O=C(N/N=C/c1cc([N+](=O)[O-])ccc1O)c1cccc(N2CCCC2=O)c1	11.1	0.4	46.0*	2.2	-4.0	-9.9	37.1*
Cc1ccc(NC(=O)C(OC(=O)c2ccc(NC(N)=O)cc2)c2ccccc2)cc1Cl (stereo not given)	-130.5	-1.6	45.8*	-48.8	-96.5	17.6	31.7*
CCN(CC)C(=O)CSc1nc2c(sc(=S)n2CC)c(=O)n1-c1ccccc1	-2.2	-1.9	4.2	1.3	-2.5	/	/
Cc1cc(C)c(-c2cc(NC(=O)COC(=O)c3ccc(C#N)cc3)n(-c3ccccc3)n2)cc1C	-35.2	-1.5	5.1	-38.5	-41.7	/	/
C[C@H]1[C@@H]2C[C@@]3(O[C@H](c4ccc(C(F)(F)F)cc4)N=C3C[C@@H]1c1ccccc1)N(Cc1ccncc1)C2=O	-9.6	-3.5	-3.3	3.6	/	/	/
Cc1ccc(N2CCN(S(=O)(=O)c3ccc(C)cc3)CC2)cc1	1.5	-2.1	-1.2	-3.9	6.1	/	/
Cc1ccc(Cc2c(-c3cccc(Br)c3)nc3ccc(C)cn23)cc1	1.8	4.1	77.3*	-7.9	/	-8.8	-1.2

Screening results (PubChem)
